# Assay results pooled from the literature.
# Lines come from different studies, so protocols differ.
# Target: Casein kinase I isoform gamma-3 (CSNK1G3, Homo sapiens, UniProt Q9Y6M4)
SMILES,test,setting,remaining binding
COc1ncc2cc3ccccc3nc2c1C#N,"cell-free assay, competition with immobilised ligand",5 µM,96%
CC(=O)N1CCC(c2ccc(C(=O)NC3=NCCN3)cc2C(F)(F)F)CC1,"cell-free assay, competition with immobilised ligand",1 µM,100%
O=C(NCCCN1CCOCC1)c1ccc(Nc2nccc(-c3cc4ccccc4s3)n2)cc1,"binding, competition with immobilised ligand",1 µM,88%
FC(F)(F)Oc1cccc(-c2cnc3ccc(-c4ccncc4)nn23)c1,"cell-free assay, competition with immobilised ligand",5 µM,84%
N[C@H]1CCN(c2nccc(-c3cnn4ncccc34)n2)C1,binding,1 µM,100%
Nc1ncc2c(n1)-c1c([nH]c3ccc(C#CC4CC4)cc13)CCCC2,"binding, competition with immobilised ligand",1 µM,93%
CS(=O)(=O)N1CCCC(NC(=O)[C@H](CCC2CCCCC2)NC(=O)c2ccc(CNc3ncnc4c3nnn4-c3ccccc3)cc2)C1 (some centres unmarked),"cell-free assay, competition with immobilised ligand",0.1 µM,100%
C[C@@H]1CCN(c2nccc(-c3cnn4ncccc34)n2)C1,binding,1 µM,65%
COc1cnc(Nc2cccc(S(N)(=O)=O)c2)nc1N1CCN(c2ccccc2)CC1,"binding, competition with immobilised ligand",1 µM,100%
CN(C)c1nccc(-c2cnn3ncccc23)n1,binding,1 µM,82%
Cc1nc(N2CC[C@@H](O)C2)ncc1-c1cc(C(F)(F)F)cc2[nH]ncc12,"cell-free assay, competition with immobilised ligand",1 µM,74%
O=C(Nc1c[nH]nc1C(=O)NC1CCNCC1)c1cc(F)cc(F)c1,"binding, competition with immobilised ligand",1 µM,98%
O=C(NCCCN1CCOCC1)c1ccc(Nc2ncc(Cl)c(-c3ccc(Cl)s3)n2)cc1,"binding, competition with immobilised ligand",1 µM,100%
COc1ccnn2ncc(-c3ccnc(N(C)C)n3)c12,binding,1 µM,97%
CN(C)CC#Cc1ccc(OCCCc2sc(N3CCc4cccc(C(=O)Nc5nc6ccccc6s5)c4C3)nc2C(=O)O)c(F)c1,"cell-free assay, competition with immobilised ligand",1 µM,100%
CN(CCCC(F)(F)F)c1nccc(-c2cnn3ncccc23)n1,binding,1 µM,100%
N#Cc1ccc(Nc2ccc3[nH]c(=O)[nH]c3c2)c(Cl)c1,"cell-free assay, competition with immobilised ligand",1 µM,99%
O=C(c1ccc(Nc2ncc(Cl)c(-c3ccc(Cl)s3)n2)cc1)N1CCC(N2CCCC2)CC1,"binding, competition with immobilised ligand",1 µM,100%
Cc1cnn2ncc(-c3ccnc(N(C)C)n3)c2c1,binding,1 µM,82%
CSc1cccnc1N1CCN(Cc2nc3ccccc3[nH]2)CC1,"cell-free assay, competition with immobilised ligand",1 µM,86%
